Laboratory results: ChEMBL document CHEMBL4715736, “Identification of anticancer agents based on the thieno[2,3-b]pyridine and 1H-pyrazole molecular scaffolds” (2016)

Test system: ACHN
Assay: Growth inhibition of human ACHN cells incubated for 48 hrs by sulforhodamine B assay
Assay type: functional
Conditions: not given
Summary of the method: (§1)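 NCI Developmental Therapeutics Program NCI60 panel. Compounds that were active in the 10 µM one-dose screen went on to dose–response testing. Growth at each concentration is expressed relative to untreated control (100%). GI50 (concentration giving 50% of maximal inhibition of proliferation) and TGI (concentration giving total growth inhibition) were derived from the curves.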

SMILES	GI50 [µM]	TGI [µM]
Cc1cccc(NC(=O)c2sc3nc4c(cc3c2N)C(=O)CCC4)c1	0.0224	≥ 100

Same assay, conditions: read-out: LC50 (the source's name)

SMILES	CC50 [µM]
Cc1cccc(NC(=O)c2sc3nc4c(cc3c2N)C(=O)CCC4)c1	> 100

Test system: SK-MEL-5
Assay: Growth inhibition of human SK-MEL-5 cells assessed as cell growth at 100 uM incubated for 48 hrs by sulforhodamine B assay relative to control
Assay type: functional
Conditions: read-out: Activity

SMILES	growth at 100 µM [%]
Cc1cccc(NC(=O)c2sc3nc4c(cc3c2N)C(=O)CCC4)c1	-30

Test system: Hs-578T
Assay: Growth inhibition of human Hs-578T cells assessed as cell growth at 0.01 uM incubated for 48 hrs by sulforhodamine B assay relative to control
Assay type: functional
Conditions: read-out: Activity

SMILES	growth at 0.01 µM [%]
Cc1cccc(NC(=O)c2sc3nc4c(cc3c2N)C(=O)CCC4)c1	88

Test system: SF-295
Assay: Growth inhibition of human SF-295 cells assessed as cell growth at 100 uM incubated for 48 hrs by sulforhodamine B assay relative to control
Assay type: functional
Conditions: read-out: Activity

SMILES	growth at 100 µM [%]
Cc1cccc(NC(=O)c2sc3nc4c(cc3c2N)C(=O)CCC4)c1	7

Test system: K562
Assay: Growth inhibition of human K562 cells assessed as cell growth at 0.01 uM incubated for 48 hrs by sulforhodamine B assay relative to control
Assay type: functional
Conditions: read-out: Activity

SMILES	growth at 0.01 µM [%]
Cc1cccc(NC(=O)c2sc3nc4c(cc3c2N)C(=O)CCC4)c1	97

Test system: HT-29
Assay: Growth inhibition of human HT-29 cells incubated for 48 hrs by sulforhodamine B assay
Assay type: functional
Conditions: not given
Summary of the method: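 NCI60 panel at the NCI Developmental Therapeutics Program. Only compounds active in the 10 µM screen went to dose-response testing. GI50, the concentration giving 50% of maximal inhibition of proliferation, and TGI, the concentration giving total growth inhibition, were derived from the dose-response curves.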

SMILES	GI50 [µM]	LC50 [µM]	TGI [µM]
Cc1cccc(NC(=O)c2sc3nc4c(cc3c2N)C(=O)CCC4)c1	0.199	≥ 100	≥ 100

Test system: RPMI-8226
Assay: Growth inhibition of human RPMI-8226 cells assessed as cell growth at 0.01 uM incubated for 48 hrs by sulforhodamine B assay relative to control
Assay type: functional
Conditions: read-out: Activity

SMILES	growth at 0.01 µM [%]
Cc1cccc(NC(=O)c2sc3nc4c(cc3c2N)C(=O)CCC4)c1	99

Test system: HCT-116
Assay: Growth inhibition of human HCT-116 cells assessed as cell growth at 100 uM incubated for 48 hrs by sulforhodamine B assay relative to control
Assay type: functional
Conditions: read-out: Activity

SMILES	growth at 100 µM [%]
Cc1cccc(NC(=O)c2sc3nc4c(cc3c2N)C(=O)CCC4)c1	10

Test system: A498
Assay: Growth inhibition of human A498 cells assessed as cell growth at 0.1 uM incubated for 48 hrs by sulforhodamine B assay relative to control
Assay type: functional
Conditions: read-out: Activity
Summary of the method: as §1

SMILES	growth at 0.1 µM [%]
Cc1cccc(NC(=O)c2sc3nc4c(cc3c2N)C(=O)CCC4)c1	32

Test system: HOP-92
Assay: Growth inhibition of human HOP-92 cells assessed as cell growth at 100 uM incubated for 48 hrs by sulforhodamine B assay relative to control
Assay type: functional
Conditions: read-out: Activity

SMILES	growth at 100 µM [%]
Cc1cccc(NC(=O)c2sc3nc4c(cc3c2N)C(=O)CCC4)c1	-40

Test system: MCF7
Assay: Growth inhibition of human MCF7 cells assessed as cell growth at 0.1 uM incubated for 48 hrs by sulforhodamine B assay relative to control
Assay type: functional
Conditions: read-out: Activity

SMILES	growth at 0.1 µM [%]
Cc1cccc(NC(=O)c2sc3nc4c(cc3c2N)C(=O)CCC4)c1	56

Test system: SW-620
Assay: Growth inhibition of human SW-620 cells assessed as cell growth at 0.1 uM incubated for 48 hrs by sulforhodamine B assay relative to control
Assay type: functional
Conditions: read-out: Activity

SMILES	growth at 0.1 µM [%]
Cc1cccc(NC(=O)c2sc3nc4c(cc3c2N)C(=O)CCC4)c1	60

Test system: SNB-19
Assay: Growth inhibition of human SNB-19 cells incubated for 48 hrs by sulforhodamine B assay
Assay type: functional
Conditions: not given
Summary of the method: (§2)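 NCI DTP 60-line human tumour panel. Dose-response curves were run only for ligands active in the initial 10 µM screen. GI50 (concentration giving 50% of maximal inhibition of proliferation) and TGI (concentration giving total growth inhibition) were derived from these curves.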

SMILES	GI50 [µM]	LC50 [µM]	TGI [µM]
Cc1cccc(NC(=O)c2sc3nc4c(cc3c2N)C(=O)CCC4)c1	0.403	> 100	> 100

Test system: SF-268
Assay: Growth inhibition of human SF-268 cells incubated for 48 hrs by sulforhodamine B assay
Assay type: functional
Conditions: not given
Summary of the method: as §2

SMILES	GI50 [µM]	LC50 (concentration killing 50% of cells) [µM]	TGI [µM]
Cc1cccc(NC(=O)c2sc3nc4c(cc3c2N)C(=O)CCC4)c1	1.54	> 100	> 100

Test system: SK-OV-3
Assay: Growth inhibition of human SK-OV-3 cells incubated for 48 hrs by sulforhodamine B assay
Assay type: functional
Conditions: not given
Summary of the method: as §2

SMILES	GI50 [µM]	TGI [µM]
Cc1cccc(NC(=O)c2sc3nc4c(cc3c2N)C(=O)CCC4)c1	0.251	> 100

Same assay, conditions: read-out: LC50 (the source's name)

SMILES	CC50 [µM]
Cc1cccc(NC(=O)c2sc3nc4c(cc3c2N)C(=O)CCC4)c1	> 100

Test system: SN12C
Assay: Growth inhibition of human SN12C cells assessed as cell growth at 0.1 uM incubated for 48 hrs by sulforhodamine B assay relative to control
Assay type: functional
Conditions: read-out: Activity

SMILES	growth at 0.1 µM [%]
Cc1cccc(NC(=O)c2sc3nc4c(cc3c2N)C(=O)CCC4)c1	87
